Tests used:
MOLM-14 [1] = assay: Antiproliferative activity against human MOLM-14 cells assessed as inhibition of cell growth incubated for 72 hrs by resazurin dye based assay; format: functional; conditions: MOLM-14, 72 h
Outline: (§1)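 Logarithmic-phase cells were seeded at 5000 per well and treated 24 h later, in triplicate, with various concentrations for 72 h. MOLM14 lines were grown in RPMI with 10 % FBS, and other lines per provider instructions, all at 37 °C and 5 % CO2. Resazurin was then added for 4–6 h and fluorescence read. GI50 was taken from percent growth versus DMSO control, fitted with a variable-slope normalized-response model; at least three runs.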

MOLM-14 [2] = assay: Antiproliferative activity against human MOLM-14 cells harboring FLT3-D835Y mutant assessed as inhibition of cell growth incubated for 72 hrs by resazurin dye based assay; format: functional; conditions: MOLM-14, 72 h; outline: as §1
MOLM-14 [3] = format: functional, cell-based; conditions: Homo sapiens, MOLM-14, 72 h
K562 = assay: Antiproliferative activity against human K562 cells assessed as inhibition of cell growth incubated for 72 hrs by resazurin dye based assay; format: functional; conditions: K562, 72 h; outline: as §1
MDA-MB-231 = assay: Antiproliferative activity against human MDA-MB-231 cells lacking FLT3 activating mutations assessed as inhibition of cell growth incubated for 72 hrs by resazurin dye based assay; format: functional; conditions: MDA-MB-231, 72 h; outline: as §1
[4] = Cytotoxicity against HEK293 cells lacking FLT3 activating mutations assessed as inhibition of cell growth incubated for 72 hrs by resazurin dye based assay; format: toxicity; conditions: human; outline: as §1
[5] = biological target: T1, Receptor-type tyrosine-protein kinase FLT3 (Homo sapiens, UniProt P36888); assay: Inhibition of FLT3 (unknown origin) by bioluminescent ADP-Glo assay
T1 sequence (P36888 whole entry): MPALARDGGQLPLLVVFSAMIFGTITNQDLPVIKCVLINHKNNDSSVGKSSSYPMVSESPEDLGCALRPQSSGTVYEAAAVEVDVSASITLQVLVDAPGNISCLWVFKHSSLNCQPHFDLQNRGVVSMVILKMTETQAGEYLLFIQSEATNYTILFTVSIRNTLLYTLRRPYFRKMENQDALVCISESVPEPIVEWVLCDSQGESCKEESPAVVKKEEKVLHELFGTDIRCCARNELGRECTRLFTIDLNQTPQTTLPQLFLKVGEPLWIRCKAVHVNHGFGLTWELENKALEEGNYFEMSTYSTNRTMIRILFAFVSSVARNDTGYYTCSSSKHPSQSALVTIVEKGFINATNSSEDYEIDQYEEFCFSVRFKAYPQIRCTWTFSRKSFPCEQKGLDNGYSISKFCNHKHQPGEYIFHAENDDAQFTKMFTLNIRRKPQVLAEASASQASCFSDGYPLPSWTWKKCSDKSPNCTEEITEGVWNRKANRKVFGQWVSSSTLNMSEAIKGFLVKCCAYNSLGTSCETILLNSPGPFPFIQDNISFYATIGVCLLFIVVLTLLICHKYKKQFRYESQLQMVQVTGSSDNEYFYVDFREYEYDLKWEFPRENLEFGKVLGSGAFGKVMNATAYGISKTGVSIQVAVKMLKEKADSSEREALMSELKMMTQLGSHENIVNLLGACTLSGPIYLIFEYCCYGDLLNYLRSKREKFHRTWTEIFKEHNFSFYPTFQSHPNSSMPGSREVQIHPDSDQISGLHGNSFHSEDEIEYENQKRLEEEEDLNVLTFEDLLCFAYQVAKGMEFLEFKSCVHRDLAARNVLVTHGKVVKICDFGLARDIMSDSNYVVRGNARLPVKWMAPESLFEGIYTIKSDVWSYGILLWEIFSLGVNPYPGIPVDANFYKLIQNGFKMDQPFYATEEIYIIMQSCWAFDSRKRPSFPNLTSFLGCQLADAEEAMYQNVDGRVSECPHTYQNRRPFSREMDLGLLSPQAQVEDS

SMILES | IC50 (MOLM-14 [1]) | IC50 (MOLM-14 [2]) | IC50 (MOLM-14 [3]) | IC50 (K562) | IC50 (MDA-MB-231) | IC50 at 72 h [4] | IC50 [5]
COc1ccccc1Nc1cccc(-c2cnc3cc(-c4cnn(C)c4)ccn23)n1 | 2.38 nM | 1.65 nM | 14.4 nM | 274 nM | – | – | –
Cn1cc(-c2ccn3c(-c4cccc(Nc5ccccc5C(F)(F)F)n4)cnc3c2)cn1 | 0.95 nM | 0.31 nM | 184 nM | 262 nM | – | – | –
Cn1cc(-c2ccn3c(-c4cccc(Nc5ccc(C#N)cc5)n4)cnc3c2)cn1 | 18.3 nM | 48 nM | 135 nM | > 1000 nM | – | – | –
Cn1cc(-c2ccn3c(-c4cccc(NCc5c(F)cccc5F)n4)cnc3c2)cn1 | 1.31 nM | 5.9 nM | 566 nM | 119 nM | – | – | –
Cn1cc(-c2ccn3c(-c4cccc(Nc5cc(C(C)(C)C)nn5C)n4)cnc3c2)cn1 | 3.8 nM | 2.59 nM | 32.6 nM | 210 nM | – | – | –
COC(=O)c1ccc(C)c(Nc2cccc(-c3cnc4cc(-c5cnn(C)c5)ccn34)n2)c1 | 233 nM | 177 nM | > 1000 nM | > 1000 nM | – | – | –
Cn1cc(-c2ccn3c(-c4cccc(Nc5ccc(OC(F)(F)F)cc5)n4)cnc3c2)cn1 | 19.3 nM | 49.9 nM | 462 nM | > 1000 nM | – | – | –
Cn1cc(-c2ccn3c(-c4cccc(Nc5ccc(OCCN6CCCCC6)cc5)n4)cnc3c2)cn1 | 0.19 nM | 0.77 nM | 9.8 nM | > 1000 nM | – | – | –
Cn1cc(-c2ccn3c(-c4ccc(Cl)cc4)cnc3c2)cn1 | 16.9 nM | 166 nM | 293 nM | > 1000 nM | – | – | –
Cn1cc(-c2ccn3c(-c4cccc(Nc5ccc6c(c5)OCO6)n4)cnc3c2)cn1 | 6.09 nM | 4.91 nM | 920 nM | – | – | – | –
C=Cc1ccc(Nc2cccc(-c3cnc4cc(-c5cnn(C)c5)ccn34)n2)cc1 | 6.76 nM | 4.39 nM | 90.7 nM | > 1000 nM | – | – | –
Cc1ccc(Nc2cccc(-c3cnc4cc(-c5cnn(C)c5)ccn34)n2)cc1 | – | 5.67 nM | 18.9 nM | 219 nM | – | – | –
Cn1nc(C(C)(C)C)cc1Nc1cccc(-c2cnc3cc(-c4ccc(S(C)(=O)=O)cc4)ccn23)n1 | 4.3 nM | 5.32 nM | 54.2 nM | 688 nM | – | – | –
Cn1cc(-c2ccn3c(-c4cccc(Nc5ccc(N6CCOCC6)cc5)n4)cnc3c2)cn1 | 3.25 nM | 1.41 nM | 238 nM | > 1000 nM | – | – | –
Cc1ccc(-n2nc(C(C)(C)C)cc2Nc2cccc(-c3cnc4cc(-c5ccc(S(C)(=O)=O)cc5)ccn34)n2)cc1 | 278 nM | 613 nM | > 1000 nM | > 1000 nM | – | – | –
CC(C)(C)c1ccc(Nc2cccc(-c3cnc4cc(-c5ccc(S(C)(=O)=O)cc5)ccn34)n2)cc1 | 110 nM | 203 nM | > 1000 nM | > 1000 nM | – | – | –
CCc1nc(C(N)=O)c(Nc2ccc(N3CCC(N4CCN(C)CC4)CC3)c(OC)c2)nc1NC1CCOCC1 [GILTERITINIB] | – | – | – | > 1000 nM | – | – | –
Cn1cc(-c2ccn3c(-c4cccc(Cl)c4)cnc3c2)cn1 | 29.5 nM | 591 nM | 304 nM | > 1000 nM | – | – | –
CC1CN(c2cccc(-c3cnc4cc(-c5cnn(C)c5)ccn34)n2)CCN1C(=O)OC(C)(C)C (stereo not drawn) | 101 nM | 353 nM | 426 nM | > 1000 nM | – | – | –
Cn1cc(-c2ccn3c(-c4cccc(Nc5ccc(C(F)(F)F)cc5)n4)cnc3c2)cn1 | 33.3 nM | 18.9 nM | 160 nM | > 1000 nM | – | – | –
Cn1cc(-c2ccn3c(-c4cccc(Cl)n4)cnc3c2)cn1 | 28.7 nM | 228 nM | 458 nM | > 1000 nM | – | – | –
COc1ccc(Nc2cccc(-c3cnc4cc(-c5cnn(C)c5)ccn34)n2)cc1OC | 2.49 nM | 4.64 nM | 14 nM | 969 nM | > 1000 nM | > 1000 nM | 6.63 nM

SMILES | IC50 (MOLM-14 [1]) | IC50 (MOLM-14 [2]) | IC50 (MOLM-14 [3]) | IC50 (K562) | IC50 (MDA-MB-231) | IC50 at 72 h [4] | IC50 [5]
Cn1cc(-c2ccn3c(-c4cccc(Nc5cc(C(C)(C)C)nn5-c5ccc(F)cc5)n4)cnc3c2)cn1 | 18 nM | 56 nM | > 1000 nM | > 1000 nM | – | – | –
Cn1cc(-c2ccn3c(-c4cccc(Nc5cccc(C(F)(F)F)c5)n4)cnc3c2)cn1 | 2.24 nM | 3.2 nM | 28.9 nM | 132 nM | – | – | –
CCN(CC)CCOc1ccc(Nc2cccc(-c3cnc4cc(-c5cnn(C)c5)ccn34)n2)cc1 | 0.51 nM | 0.87 nM | 7.42 nM | 924 nM | – | – | –
COc1cc2/c(=N/c3ccc(Br)cc3F)nc[nH]c2cc1OCC1CCN(C)CC1 [VANDETANIB] | – | – | > 20000 nM | – | – | – | –
Cn1cc(-c2ccn3c(-c4cccc(NC5CCN(C(=O)OC(C)(C)C)CC5)n4)cnc3c2)cn1 | 17.2 nM | 18.2 nM | 97.5 nM | > 1000 nM | – | – | –
COc1cc(Nc2cccc(-c3cnc4cc(-c5cnn(C)c5)ccn34)n2)cc(OC)c1OC | 6.95 nM | 27.5 nM | 105 nM | 960 nM | – | – | –
Cn1cc(-c2ccn3c(-c4cccc(N5CCN(C(=O)OC(C)(C)C)CC5)n4)cnc3c2)cn1 | 51.9 nM | 259 nM | 794 nM | > 1000 nM | – | – | –
Cn1cc(-c2ccn3c(-c4cccc(Nc5ccc(C(=O)OC(C)(C)C)cc5)n4)cnc3c2)cn1 | 76.6 nM | 76.6 nM | 792 nM | > 1000 nM | – | – | –
Cn1cc(-c2ccn3c(-c4cccc(Nc5ccc6c(c5)OCCO6)n4)cnc3c2)cn1 | 1.72 nM | 0.87 nM | 9.98 nM | > 1000 nM | – | – | –
Cn1cc(-c2ccn3c(-c4cccc(Nc5ccc(OCCN6CCCC6)cc5)n4)cnc3c2)cn1 | 0.77 nM | 2.21 nM | 12.5 nM | > 1000 nM | – | – | –
CCOC(=O)Cc1ccc(Nc2cccc(-c3cnc4cc(-c5cnn(C)c5)ccn34)n2)cc1 | 99 nM | 121 nM | > 1000 nM | > 1000 nM | – | – | –
Cn1cc(-c2ccn3c(-c4cccc(Nc5ccc(C(C)(C)C)cc5)n4)cnc3c2)cn1 | – | 41.9 nM | > 1000 nM | > 1000 nM | – | – | –
Cc1ccc(-n2nc(C(C)(C)C)cc2Nc2cccc(-c3cnc4cc(-c5cnn(C)c5)ccn34)n2)cc1 | 162 nM | 414 nM | > 1000 nM | > 1000 nM | – | – | –
Cn1cc(-c2ccn3c(-c4cccc(Nc5ccc(Cl)cc5)n4)cnc3c2)cn1 | 28.8 nM | 23.1 nM | 337 nM | 736 nM | – | – | –
Cn1cc(-c2ccn3c(-c4cccc(Nc5ccc([N+](=O)[O-])cc5)n4)cnc3c2)cn1 | 6.82 nM | 5.19 nM | 314 nM | 923 nM | – | – | –
CCc1ccc(Nc2cccc(-c3cnc4cc(-c5cnn(C)c5)ccn34)n2)cc1 | 9.03 nM | 3.62 nM | 294 nM | 927 nM | – | – | –
Cn1cc(-c2ccn3c(-c4cccc(Nc5ccc(OCCN6CCOCC6)cc5)n4)cnc3c2)cn1 | 1 nM | 1.83 nM | 7.1 nM | > 1000 nM | – | – | –
Cn1cc(-c2ccn3c(-c4cccc(Nc5cnccn5)n4)cnc3c2)cn1 | 4.03 nM | 2.46 nM | 259 nM | 115 nM | – | – | –
COc1cc(Nc2cccc(-c3cnc4cc(-c5ccc(S(C)(=O)=O)cc5)ccn34)n2)cc(OC)c1OC | – | 43.9 nM | 130 nM | > 1000 nM | > 1000 nM | > 1000 nM | 94.6 nM
CC(C)c1ccc(Nc2cccc(-c3cnc4cc(-c5cnn(C)c5)ccn34)n2)cc1 | 13.5 nM | 8.91 nM | 142 nM | > 1000 nM | – | – | –
Cn1cc(-c2ccn3c(-c4ccccc4Cl)cnc3c2)cn1 | 397 nM | > 1000 nM | > 1000 nM | > 1000 nM | – | – | –

Source: ChEMBL document CHEMBL5528013 (Eur J Med Chem, 2024)
